Yeast superoxide: lowers age-related superoxide in aged yeast cells | 330,000 tested, 0.18% active | superoxide response (% of plate mean), % at 10 µM | S. cerevisiae aged cells, superoxide DHE fluorescence; hits give low values;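 active = superoxide response under a set limit, about three screen SD below normal, cut at about 65% in these data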;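 note: yeast aged for seven days with compound at 30 °C before DHE staining; 100% = average MFI of all compound-treated wells on the plate with controls excluded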
V-ATPase pH: yeast V-ATPase proton transport regulation by pHLuorin | S. cerevisiae, pHLuorin cytosolic pH fluorescence | response, % at 10 µM | 350,000 tested, 0.37% active; in the data active = response mostly above about 7.3%, no sharp cut-off; inactive = mostly below about 5.4%; note: actives read high
T cruzi repl: blocks replication of Trypanosoma cruzi; T. cruzi beta-gal in NIH3T3, luminescence, 90 h; inhibition, % (concentration not given with the values); 300,000 tested, 1.4% active;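 active = mean inhibition across valid replicates above about 55%, limit read from the data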;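 note: signal also drops with host cell toxicity which is not excluded here; 0% = plate median of DMSO wells and 100% = zero luminescence signal; higher percent means less beta-gal luminescence so fewer parasites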
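compound dosing = single 50 nL compound addition per well in DMSO | material = NIH/3T3 host cells with β-galactosidase reporter T. cruzi | input = 5,000 host fibroblasts per well | timing = ≥90 h infection period, 3 h prior cell attachment | read-out basis = percent inhibition of parasite-derived β-gal signal | detection = GalScreen β-gal luminescence, detergent lysis, 60 min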
NRP1-CendR mod: NRP-1/CendR interaction modulation; O14786; FAM-RPARPAR peptide binding to NRP-1, fluorescence polarization; inhibition, % at 25 µM; 360,000 tested, 0.85% active;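 active = inhibition or corrected inhibition above about 18%, plus a signal ratio from 0.5 to 1.5, limit read from the data, passing the limit was not always enough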
Target sequence (O14786 whole entry, looked up): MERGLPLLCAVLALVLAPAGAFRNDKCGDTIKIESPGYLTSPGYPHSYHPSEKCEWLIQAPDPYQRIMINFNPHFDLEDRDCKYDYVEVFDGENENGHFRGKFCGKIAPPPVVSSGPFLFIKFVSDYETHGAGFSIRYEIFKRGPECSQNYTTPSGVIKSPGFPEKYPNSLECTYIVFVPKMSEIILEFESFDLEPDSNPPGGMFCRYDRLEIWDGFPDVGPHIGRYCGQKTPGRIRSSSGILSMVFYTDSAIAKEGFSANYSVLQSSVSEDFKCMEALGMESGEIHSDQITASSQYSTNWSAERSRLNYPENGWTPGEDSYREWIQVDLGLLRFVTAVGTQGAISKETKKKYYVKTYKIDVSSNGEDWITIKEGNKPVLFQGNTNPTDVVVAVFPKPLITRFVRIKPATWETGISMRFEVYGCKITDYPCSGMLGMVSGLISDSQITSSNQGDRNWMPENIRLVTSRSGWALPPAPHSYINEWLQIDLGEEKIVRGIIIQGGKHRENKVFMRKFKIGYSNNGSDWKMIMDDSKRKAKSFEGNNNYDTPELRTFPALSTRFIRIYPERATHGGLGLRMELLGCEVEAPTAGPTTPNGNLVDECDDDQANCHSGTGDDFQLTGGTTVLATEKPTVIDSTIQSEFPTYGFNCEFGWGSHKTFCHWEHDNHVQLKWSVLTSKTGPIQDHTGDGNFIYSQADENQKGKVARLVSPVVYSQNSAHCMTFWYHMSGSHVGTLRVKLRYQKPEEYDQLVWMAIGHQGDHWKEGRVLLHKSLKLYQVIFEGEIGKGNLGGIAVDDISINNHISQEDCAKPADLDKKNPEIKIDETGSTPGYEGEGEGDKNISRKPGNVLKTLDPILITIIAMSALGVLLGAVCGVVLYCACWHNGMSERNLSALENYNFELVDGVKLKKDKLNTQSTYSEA
HIF act: HIF pathway transcriptional activation; U2OS HRE-luciferase reporter, luminescence; normalized: DMSO 0%, desferrioxamine 100%; activation, % at 7.5 µM (by protocol); 300,000 tested, 0.32% active; AID 1910;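 active = mean activation of at least 10% of the iron chelator positive control signal, with at least half of replicates also reaching 10%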
AI-2 QS modul: modulates the Vibrio harveyi AI-2 quorum sensing system. Vibrio harveyi JMH597 AI-2 luminescence/OD600 ratio, 9 h; hits give low values; strain lacks LuxN and CqsS sensors; 0 = neutral-control median. activity change, % at 7.5 µM. 300,000 tested, 0.4% active. AID 2094; in the data active = activity change below about -75%, passing the limit was not always enough;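 note: luminescence divided by OD600 gain over 9 h not by final OD600 alone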
An asterisk follows results filed as active; ? = inconclusive; . = not tested or not shown. Sampled rows, rich in hits. Any-hit rate of the full collection: about 3%.

SMILES	Yeast superoxide	V-ATPase pH	T cruzi repl	NRP1-CendR mod	HIF act	AI-2 QS modul
O=C1CC(SC(=Nc2ccccc2)Nc2ccccc2)C(=O)N1c1ccc(Cl)c(Cl)c1 (centres undefined)	90.2	-2.7	55.4*	-4.0	0.4	14.1
CC1CCCN(C(=O)CSc2nnc(-c3c[nH]c4ccccc34)o2)C1 (centres undefined)	110.3	2.3	7.1	-13.8	0.2	23.2
COc1ccc(-c2onc(C)c2C)cc1S(=O)(=O)NCCc1ccco1	96.3	0.0	2.0	12.8	-0.1	26.0
CC(=O)c1ccc(NC(=O)C2CCN(S(=O)(=O)c3ccc4c(c3)N(C(C)=O)CCO4)CC2)cc1	95.9	-1.0	3.9	8.6	0.7	17.7
O=C(NCC(c1ccc(F)cc1)N1CCOCC1)c1cccnc1Sc1ccc(Cl)cc1 (centres undefined)	88.2	-1.4	-10.2	-11.7	-0.5	-6.3
Cc1ccccc1OCC(=O)Nc1cccc(S(=O)(=O)NC2=NCCC2)c1	96.1	-2.4	.	3.2	.	.
CSc1ncc2c(n1)-c1cc(C)ccc1SC2	99.9	1.5	74.9*	2.9	0.1	-15.4
COc1ccc(-n2cc(CN(C)CCO)c(-c3cccc(F)c3)n2)cc1	79.5	-0.3	16.1	13.0	0.2	30.4
O=C(N/N=C/c1ccc2nccnc2c1)c1ccncc1	92.2	3.0	0.3	11.1	-0.1	16.8
COc1cc(-c2cc(=O)c3c(O)cc(O)cc3o2)ccc1O	104.3	.	-3.2	-12.9	2.7	28.1
COC(=O)/C(=N/Nc1ccc(C)cc1)N1CCCc2ccccc21	62.7*	1.5	10.0	3.5	0.1	21.4
CCOc1cc(C)c(S(=O)(=O)N2CCCCC2)cc1C	87.4	5.0	4.2	8.5	-1.0	18.4
Oc1ccccc1C(Nc1nccs1)c1ccc2cccnc2c1O (centres undefined)	68.4	3.0	63.1*	-10.2	21.3*	?
O=C(Cc1ccccc1)NCC(=O)N1CCN(c2ccccc2)CC1	109.7	-0.8	-2.4	26.6*	0.0	29.1
CCCCNC(=O)c1cc(S(=O)(=O)N2CCCCC2)oc1C	100.3	-0.7	0.4	9.0	-0.2	4.7
CN(C)C(=O)N1CCC(C(=O)N2CCCC(C(=O)c3ccc(C(C)(C)C)cc3)C2)CC1 (centres undefined)	63.2*	-6.5	29.4	1.0	0.1	33.4
CCOc1cnc(-c2ccc(Cl)cc2)o1	71.7	3.5	1.1	-8.4	4.3	-0.6
O=C(Nc1ccc2ccccc2c1)c1cn(-c2ccccc2)nc1-c1cccs1	91.3	4.6	59.5*	-3.2	0.9	6.9
CCCn1c(CCNc2nc(-c3ccc(Cl)c([N+](=O)[O-])c3)cs2)nc2cc(Cl)c(Cl)cc21	95.5	-3.7	-17.8	19.3	-1.2	-3.8
CCOC(=O)c1c(C)c(C(=O)Nc2ccccc2)c(C)n1CC	97.8	20.1*	22.8	-10.3	1.1	8.1
Cc1ccc(/C=C/C2=NN(C)C(=O)CC2)cc1	84.9	-1.6	-8.6	36.0*	2.4	18.5
CN(C)S(=O)(=O)N1CCCN(S(=O)(=O)N(C)C)CC1	88.8	6.3	-13.5	2.2	-0.7	25.3
CCOC(=O)[C@H]1[C@H]2COc3ccc(OC)cc3[C@@H]2N2C(=O)c3ccc(C)cc3NC(=O)[C@@]12C	109.4	2.2	.	24.2*	.	.
CCCNC(=O)c1ccc(CN2CCc3ccccc3C2)cc1	103.3	-3.3	7.7	-8.6	0.2	24.5
O=C(CCCN1C(=O)c2ccccc2C1=O)NCCC1=CCCCC1	124.2	-2.0	1.9	-1.4	-0.6	22.9
SMILES	Yeast superoxide	V-ATPase pH	T cruzi repl	NRP1-CendR mod	HIF act	AI-2 QS modul
Cc1cccnc1CCNC(=O)CCc1nnc(CCc2ccccc2)o1	109.0	1.6	-7.7	-7.6	0.2	20.1
CN(CC1CCCO1)S(=O)(=O)c1ccc(C(=O)Nc2ccc3c(c2)OCO3)cc1 (centres undefined)	89.2	-4.4	-1.1	-5.5	-0.1	1.4
COc1ccc(C(=O)N2c3ccccc3C(=O)OC2c2ccc3c(c2)OCO3)cc1 (centres undefined)	103.5	-1.9	7.2	20.6*	2.6	-9.7
CNC(CC(=O)c1ccc([N+](=O)[O-])cc1)C(Cl)(Cl)Cl (centres undefined)	107.6	68.6*	.	-1.2	.	.
Cc1cc(C)c(C(=O)COC(=O)c2ccc([N+](=O)[O-])o2)cc1C	108.4	-0.7	2.3	1.4	-0.1	-25.5
COc1ccc(C2C(Oc3ccccc3)C(=O)N2c2cc(C)ccc2C)cc1OC (centres undefined)	93.1	1.9	59.5*	4.4	-0.2	19.2
O=C(COc1ccc(Br)cc1Cl)NC1CCN(Cc2ccccc2)CC1	99.7	-1.1	61.1*	-2.7	0.0	11.5
COC(=O)C(Cc1cnc(Cl)s1)(C(=O)OC)c1ccc([N+](=O)[O-])cc1[N+](=O)[O-]	91.9	0.5	56.7*	7.7	-1.8	-4.3
Cc1[nH]nc2c1C(c1ccoc1)C(C#N)=C(N)O2 (centres undefined)	118.7	3.9	-14.1	1.9	-0.3	17.9
Cc1ccc2nc(C)cc(Nc3ccc([N+](=O)[O-])cc3)c2c1	107.3	0.2	-46.1	-4.4	-3.3	18.0
COc1cc(C(=O)OCC(=O)Nc2cc(C)on2)c([N+](=O)[O-])cc1OC	96.6	-1.1	-2.2	10.1	0.0	19.6
CCOC(=O)c1c(N)nn(C(=O)C(C)C)c1-c1ccccc1	102.2	-2.8	3.2	21.8*	-0.2	8.4
CC(OC(=O)c1ccc(=O)n(Cc2ccccc2)n1)C(=O)Nc1cccc(Cl)c1 (centres undefined)	97.6	1.6	-1.8	16.7*	0.1	18.1
CC(=O)SC(C[N+](=O)[O-])c1cn(C(C)=O)c2ccccc12 (centres undefined)	103.6	2.1	-12.0	4.8	0.9	36.0
COc1ccc(CCNC(=O)c2c(O)c3cccc4c3n(c2=O)CC4)cc1OC	99.4	6.5	-12.3	44.3*	0.1	9.2
O=C(Nc1ccccc1)Nc1nnc(-c2ccccc2)o1	126.8	-3.0	-17.5	40.2*	0.6	-2.2
Nc1ccc2c(O)cc(S(=O)(=O)O)cc2c1	.	-1.4	.	27.8*	.	.
COc1ccccc1NC(c1cccnc1)c1ccc2cccnc2c1O (centres undefined)	73.7	0.3	40.5	-7.4	11.5*	20.5
CC(C)(C)N(NC(=O)Nc1ccc(Cl)cc1)C(=O)c1ccccc1	112.6	0.9	-1.1	29.3*	0.0	3.5
CC(=O)Oc1ccc(C2OC(=O)c3ccccc3N2C(C)=O)cc1 (centres undefined)	101.8	1.8	-14.6	0.3	0.0	18.3
Cc1ccc(-c2cn(-c3ccccc3)c3[n+]2CCCS3)cc1	102.1	-0.3	43.7	10.0	0.0	26.0
Cc1ccc(NC(=O)NCC2CCN(Cc3cccc(Cl)c3)CC2)cc1Cl	97.9	-2.0	61.8*	-13.2	0.1	23.7
